According to ChEMBL document CHEMBL3407422, “2-(2-oxo-morpholin-3-yl)-acetamide derivatives as broad-spectrum antifungal agents” (J Med Chem, 2015):
Values after ≈ are worked out from the molar mass of the structure shown. Active and inactive are the calls of the source. No cut-off for these calls is given here.

What was measured:
Candida albicans [1] = assay: Antifungal activity against Candida albicans SC5314 after 24 hrs; assay type: functional
Summary of the method: (§1)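 Overnight YPD cultures diluted in PBS (1/200 for C. albicans, 1/400 for C. glabrata). Cells treated with compound, or 2.5% DMSO as solvent control, for 24 h at 37 °C. CFUs then counted; MFC is the concentration giving 99% killing of the inoculum.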

Nakaseomyces glabratus = assay: Antifungal activity against Candida glabrata BG2 after 24 hrs; assay type: functional; summary of the method: as §1
Aspergillus fumigatus = assay: Antifungal activity against Aspergillus fumigatus CBS 117202 after 24 hrs by two-fold dilution method; assay type: functional; details: CBS 117202, 24 h
Summary of the method: (§2)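 Spores at 2×10^4 spores/mL in potato dextrose broth, incubated with a 2-fold compound dilution series for 24 h at 25 °C. Growth read by microspectrophotometry of the liquid cultures. MIC taken as the lowest concentration inhibiting fungal growth.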

Saccharomyces cerevisiae [2] = assay: Antifungal activity against Saccharomyces cerevisiae BY4741 at 12.5 to 50 ug/ml after 24 hrs by Omnilog plate reader analysis; assay type: functional, organism-based
Summary of the method: (§3)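 S. cerevisiae BY4741 from overnight YPD culture, 1/500 final dilution, in Biolog PM22–PM25 chemical sensitivity plates (96 conditions). Compound tested at 12.5 and 50 µg/mL. Plates incubated 24 h at 37 °C in the Omnilog reader.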

Candida albicans [3] = assay: Antifungal activity against Candida albicans SC5314 infected in BALB/c mouse assessed as reduction in reduction in fungal load in kidney at 10 mg/kg/day, ip for 5 days relative to vehicle-treated control; assay type: functional, organism-based
Summary of the method: (§4)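 BALB/c mice given cyclophosphamide 100 mg/kg at 4 days and 24 h before infection and at 3 days after. Infected IV with 2×10^3 SC5314 cells in saline. Dosed IP daily for 5 days from 16 h post-infection, in DMSO/0.5% methylcellulose (5/95). Organs taken on day 7, homogenized and plated on BHI agar (18 h, 37 °C). CFU/g compared with vehicle.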

[4] = Half life in mouse liver microsomes; assay type: ADME
[5] = Plasma protein binding in human; assay type: ADME, cell-free; details: read-out: PPB (converted)
Saccharomyces cerevisiae [6] = assay: Antifungal activity against Saccharomyces cerevisiae BY4741 at 12.5 to 50 ug/ml after 24 hrs by Omnilog plate reader analysis in presence of monothioglycerol; assay type: functional, organism-based; summary of the method: as §3
Candida albicans [7] = assay: Antifungal activity against Candida albicans SC5314 infected in BALB/c mouse assessed as reduction in reduction in fungal load in liver at 10 mg/kg/day, ip for 5 days relative to vehicle-treated control; assay type: functional, organism-based; summary of the method: as §4
[8] = Half life in simulated intestinal fluid […]; assay type: ADME
[9] = Apparent permeability from apical to basolateral side in human Caco2 cells; assay type: ADME, cell-based; details: Caco-2
Candida albicans [10] = assay: Antifungal activity against Candida albicans SC5314 infected in BALB/c mouse assessed as reduction in reduction in fungal load in spleen at 10 mg/kg/day, ip for 5 days relative to vehicle-treated control; assay type: functional, organism-based; summary of the method: as §4
[11] = Kinetic solubility of the compound at pH 7.4; assay type: physicochemical; details: buffer, read-out: Kinetic_solubility
[12] = Cytotoxicity against human MRC5 SV2 cells after 72 hrs by fluorescence assay; assay type: cell-based
Summary of the method: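 MRC-5 SV2 cells (10^4/well) grown in MEM with L-glutamine, NaHCO3 and 5% FCS. Incubated with compound 72 h at 37 °C, 5% CO2, then resazurin added for 24 h. Fluorescence read at ex 530, em 590 nm.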

Saccharomyces cerevisiae [13] = assay: Antifungal activity against Saccharomyces cerevisiae BY4741 at 12.5 to 50 ug/ml after 24 hrs by Omnilog plate reader analysis in presence of sodium cyanide; assay type: functional, organism-based; summary of the method: as §3
[14] = Apparent permeability from basolateral to apical side in human Caco2 cells; assay type: ADME, cell-based; details: Caco-2
Sporothrix schenckii = assay: Fungicidal activity against Sporothrix schenckii B62482; assay type: functional, organism-based
Summary of the method: (§5)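 Inoculum of 10^3 CFU in RPMI-MOPS added to prediluted compound, highest concentration 64 µM. Growth read by resazurin fluorescence (ex 550, em 590 nm). IC50 is 50% growth inhibition versus untreated controls. Three independent replicates.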

[15] = Half life in human liver microsomes; assay type: ADME
Aspergillus flavus = assay: Antifungal activity against Aspergillus flavus CBS111.45 after 24 hrs by two-fold dilution method; assay type: functional; details: CBS111.45, 24 h; summary of the method: as §2
Saccharomyces cerevisiae [16] = assay: Antifungal activity against Saccharomyces cerevisiae BY4741 at 12.5 to 50 ug/ml after 24 hrs by Omnilog plate reader analysis in presence of sodium thiosulfate; assay type: functional, organism-based; summary of the method: as §3
hERG (KCNH2) = hERG (KCNH2) (Homo sapiens, UniProt Q12809); assay: Inhibition of human ERG channel at 10 uM
hERG (KCNH2), sequence (Q12809 whole entry): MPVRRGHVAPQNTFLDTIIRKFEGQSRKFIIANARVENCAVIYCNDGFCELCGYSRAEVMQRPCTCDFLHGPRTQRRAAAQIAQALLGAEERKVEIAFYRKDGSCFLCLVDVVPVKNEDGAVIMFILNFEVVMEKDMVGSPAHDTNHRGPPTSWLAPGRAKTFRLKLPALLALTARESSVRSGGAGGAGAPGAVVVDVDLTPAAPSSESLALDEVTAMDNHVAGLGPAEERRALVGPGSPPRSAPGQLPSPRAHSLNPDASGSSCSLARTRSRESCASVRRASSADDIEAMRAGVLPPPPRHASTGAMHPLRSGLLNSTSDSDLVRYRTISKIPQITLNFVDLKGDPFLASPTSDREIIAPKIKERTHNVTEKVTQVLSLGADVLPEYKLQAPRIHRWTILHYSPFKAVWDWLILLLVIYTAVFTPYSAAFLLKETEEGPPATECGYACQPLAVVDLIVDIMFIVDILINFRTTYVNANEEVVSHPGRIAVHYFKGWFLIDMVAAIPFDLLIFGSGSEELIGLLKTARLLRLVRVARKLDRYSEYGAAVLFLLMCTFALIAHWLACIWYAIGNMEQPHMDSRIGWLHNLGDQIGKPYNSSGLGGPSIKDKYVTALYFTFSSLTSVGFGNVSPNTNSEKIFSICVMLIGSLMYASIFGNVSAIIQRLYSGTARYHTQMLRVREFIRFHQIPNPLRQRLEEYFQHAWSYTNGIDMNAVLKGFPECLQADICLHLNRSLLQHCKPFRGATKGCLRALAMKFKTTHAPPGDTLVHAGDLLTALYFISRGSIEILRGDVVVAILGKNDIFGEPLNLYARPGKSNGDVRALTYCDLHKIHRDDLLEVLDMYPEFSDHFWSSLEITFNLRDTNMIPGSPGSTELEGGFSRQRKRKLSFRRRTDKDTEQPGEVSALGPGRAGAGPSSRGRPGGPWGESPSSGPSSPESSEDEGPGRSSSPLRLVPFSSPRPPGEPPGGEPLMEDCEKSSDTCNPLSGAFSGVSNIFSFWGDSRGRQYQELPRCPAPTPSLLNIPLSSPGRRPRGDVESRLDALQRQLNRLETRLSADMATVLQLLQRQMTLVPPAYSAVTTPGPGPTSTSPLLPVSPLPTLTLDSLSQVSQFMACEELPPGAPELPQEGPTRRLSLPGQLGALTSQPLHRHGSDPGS

Microsporum canis = assay: Fungicidal activity against Microsporum canis B68128; assay type: functional; summary of the method: as §5
Trichophyton rubrum = assay: Fungicidal activity against Trichophyton rubrum B68183; assay type: functional, organism-based; summary of the method: as §5
[17] = system: Trichophyton mentagrophytes; assay: Fungicidal activity against Trichophyton mentagrophytes B70554; assay type: functional, organism-based; summary of the method: as §5
Candida albicans [18] = assay: Fungicidal activity against CA2 high-persister Candida albicans clinical isolate; assay type: functional
Saccharomyces cerevisiae [19] = assay: Antifungal activity against Saccharomyces cerevisiae BY4741 at 12.5 to 50 ug/ml after 24 hrs by Omnilog plate reader analysis in presence of chlortetracycline hydrochloride; assay type: functional, organism-based; summary of the method: as §3
[20] = Half life in human plasma; assay type: ADME, cell-free
[21] = Half life in simulated gastric fluid at pH 1.2; assay type: ADME
Summary of the method: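 Stability in simulated gastric fluid containing 800000 Units/L pepsin at pH 1.2; half-life reported.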

Saccharomyces cerevisiae [22] = assay: Antifungal activity against Saccharomyces cerevisiae BY4741 at 12.5 to 50 ug/ml after 24 hrs by Omnilog plate reader analysis in presence of potassium chromate; assay type: functional, organism-based; summary of the method: as §3
[23] = Half life in mouse plasma; assay type: ADME, cell-free

In the case of CC(C)c1ccc(NC(=O)CC2C(=O)OC(C)(C)CN2CCF)cc1 (centres undefined), the MFC99 (Candida albicans [1]) was over 25 µg/mL.
With CCCN1CC(C)(C)OC(=O)C1CC(=O)Nc1ccc(C(C)C)cc1 (centres undefined) the MFC99 (Candida albicans [1]) was over 25 µg/mL.
In the case of CCN1CC(C)(C)OC(=O)C1CC(=O)NCc1cccc(-c2ccccc2)c1 (centres undefined), the MFC99 (Nakaseomyces glabratus) was 12.5 µg/mL (≈ 32.9 µM), the MIC (Aspergillus fumigatus) was at most 3.1 µg/mL and the Activity (Saccharomyces cerevisiae [2]) was “Active”. The Activity (Candida albicans [3]) was “Active”, the half-life [4] was 1 min and the fraction unbound [5] was 0.003. The Activity (Saccharomyces cerevisiae [6]) was “inactive”, the Activity (Candida albicans [7]) was “Active” and the half-life [8] was 223 min. The Papp A→B [9] was 22 ×10⁻⁶ cm/s, the Activity (Candida albicans [10]) was “Active” and the solubility kinetic [11] was 50 µM (≈ 19 µg/mL). The CC50 at 72 h [12] was over 20 µg/mL, the Activity (Saccharomyces cerevisiae [13]) was “inactive” and the Papp B→A [14] was 13 ×10⁻⁶ cm/s. The IC50 (Sporothrix schenckii) was 2.7 µg/mL (≈ 7.1 µM), the MFC99 (Candida albicans [1]) was 12.5 µg/mL (≈ 32.9 µM) and the half-life [15] was 6 min. For the same compound, the MIC (Aspergillus flavus) was 25 µg/mL (≈ 65.7 µM), the Activity (Saccharomyces cerevisiae [16]) was “inactive” and the inhibition at 10 µM (hERG (KCNH2)) was 25.5%. It also gave an IC50 (Microsporum canis) of 2.4 µg/mL (≈ 6.31 µM), an IC50 (Trichophyton rubrum) of 0.7 µg/mL (≈ 1.84 µM) and an IC50 [17] of 3 µg/mL (≈ 7.88 µM). For the same compound, the MFC (Candida albicans [18]) was 12.5 µg/mL (≈ 32.9 µM), the Activity (Saccharomyces cerevisiae [19]) was “inactive” and the half-life [20] was over 240 min. The half-life [21] was over 240 min and the Activity (Saccharomyces cerevisiae [22]) was “inactive”.
CCN1CC(C)(C)OC(=O)C1CC(=O)NCc1ccccc1 (centres undefined) gave an MFC99 (Candida albicans [1]) of 12.5 µg/mL (≈ 41.1 µM).
For CCN1CC(C)(C)OC(=O)C1CC(=O)Nc1cccnc1 (centres undefined), the MFC99 (Candida albicans [1]) was over 50 µg/mL.
Compound CCN1CC(C)(C)OC(=O)C1CC(=O)NCc1ccco1 (centres undefined) has an MFC99 (Candida albicans [1]) of 50 µg/mL (≈ 170 µM).
For CC(C)c1ccc(NC(=O)CC2C(=O)OC(C)(C)CN2C(C)C)cc1 (centres undefined), the MFC99 (Candida albicans [1]) was over 25 µg/mL.
CCN1CC(C)(C)OC(=O)C1CC(=O)N1CCOCC1 (centres undefined) showed an MFC99 (Candida albicans [1]) of over 50 µg/mL.
For CCN1CC(C)(C)OC(=O)C1CC(=O)Nc1ccccn1 (centres undefined), the MFC99 (Candida albicans [1]) was over 50 µg/mL.
CCN1CC(C)(C)OC(=O)C1CC(=O)Nc1c(C)noc1C (centres undefined) showed an MFC99 (Candida albicans [1]) of over 50 µg/mL.
In the case of OC(Cn1cncn1)(Cn1cncn1)c1ccc(F)cc1F [FLUCONAZOLE], the Activity (Candida albicans [3]) was “Active” and the MFC99 (Candida albicans [1]) was over 100 µg/mL.
Compound CCN1CC(C)(C)OC(=O)C1CC(=O)NCc1cccc(C(F)(F)F)c1 (centres undefined) has an MFC99 (Candida albicans [1]) of 25 µg/mL (≈ 67.1 µM).
Work on CCN1CC(C)(C)OC(=O)C1CC(=O)Nc1ccnn1C (centres undefined) yielded an MFC99 (Candida albicans [1]) of over 50 µg/mL.
Compound CC(C)c1ccc(NC(=O)CC2C(=O)OC(C)(C)CN2c2ccccc2)cc1 (centres undefined) has an MFC99 (Candida albicans [1]) of over 50 µg/mL.
For CCN1CC(C)(C)OC(=O)C1CC(=O)NCCC(C)(C)C (centres undefined), the MFC99 (Candida albicans [1]) was 25 µg/mL (≈ 83.8 µM).
For Clc1ccc(COC(Cn2ccnc2)c2ccc(Cl)cc2Cl)c(Cl)c1 (centres undefined) [MICONAZOLE], the IC50 (Sporothrix schenckii) was 0.12 µg/mL (≈ 0.288 µM) and the IC50 (Microsporum canis) was 0.02 µg/mL (≈ 0.0481 µM).
In the case of CC(C)c1ccc(NC(=O)CC2NCC(C)(C)OC2=O)cc1 (centres undefined), the MFC99 (Candida albicans [1]) was over 25 µg/mL.
CCN1CC(C)(C)OC(=O)C1CC(=O)NCc1cccs1 (centres undefined) gave an MFC99 (Candida albicans [1]) of 25 µg/mL (≈ 80.5 µM).
For CC(C)c1ccc(NC(=O)CC2C(=O)OC(C)(C)CN2Cc2ccccc2)cc1 (centres undefined), the MFC99 (Candida albicans [1]) was over 50 µg/mL.
Work on CCN1CCOC(=O)C1CC(=O)Nc1ccc(C(C)C)cc1 (centres undefined) yielded an MFC99 (Nakaseomyces glabratus) of 12.5 µg/mL (≈ 41.1 µM), an MIC (Aspergillus fumigatus) of 12.5 µg/mL (≈ 41.1 µM) and a half-life [23] of 32 min. It also gave an MFC99 (Candida albicans [1]) of 12.5 µg/mL (≈ 41.1 µM) and a half-life [20] of 22 min.
With CCN1CC(CC)(CC)OC(=O)C1CC(=O)Nc1ccc(C(C)C)cc1 (centres undefined) the MFC99 (Candida albicans [1]) was over 25 µg/mL.
In the case of CCN1C[C@H](c2ccccc2)OC(=O)C1CC(=O)Nc1ccc(C(C)C)cc1 (some centres undefined), the MFC99 (Candida albicans [1]) was 12.5 µg/mL (≈ 32.9 µM) and the half-life [20] was 49 min.
In the case of C[C@@H]1[C@H](O)[C@@H](C)/C=C/C=C/C=C/C=C/C=C/C=C/C=C/[C@H](O[C@@H]2O[C@H](C)[C@@H](O)[C@H](N)[C@@H]2O)C[C@@H]2O[C@](O)(C[C@@H](O)C[C@@H](O)[C@H](O)CC[C@@H](O)C[C@@H](O)CC(=O)O[C@H]1C)C[C@H](O)[C@H]2C(=O)O [AMPHOTERICIN B], the MFC99 (Candida albicans [1]) was 1.6 µg/mL (≈ 1.73 µM).
Work on CCN1CC(C)(C)OC(=O)C1CC(=O)NC1CCCCC1 (centres undefined) yielded an MFC99 (Candida albicans [1]) of 50 µg/mL (≈ 169 µM).
Work on CCN1C[C@H](C)OC(=O)C1CC(=O)Nc1ccc(C(C)C)cc1 (some centres undefined) yielded an MFC99 (Candida albicans [1]) of 12.5 µg/mL (≈ 39.3 µM) and a half-life [20] of 57 min.
CCN1C[C@@H](C)OC(=O)C1CC(=O)Nc1ccc(C(C)C)cc1 (some centres undefined) showed an MFC99 (Candida albicans [1]) of 12.5 µg/mL (≈ 39.3 µM) and a half-life [20] of 55 min.
With CCN1CC(C)(C)OC(=O)C1CC(=O)NCc1ccc(Cl)c(Cl)c1 (centres undefined) the MFC99 (Candida albicans [1]) was 12.5 µg/mL (≈ 33.5 µM).
